Data taken from publication PMC4145632 (ACS Chemical Biology, 2014).

Legend:
[1] = tested on: HCT116 cells; test: MTS cytotoxicity assay in HCT116 cells; type: cell-based, human; conditions: HCT116, 48 h, all concentrations tested 1.6–25 μM
[2] = tested on: SiHa cells; test: Cell proliferation in SiHa cells; type: cell-based, human; conditions: data not shown
[3] = tested on: HeLa (HPV18 integrated); test: p53 level Western blot in HeLa cells; type: cell-based, human; conditions: 48 h, compound 1–10 μM
Outline: (§1)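 Cells plated, then dosed next day with increasing concentrations of test compound in DMSO, or DMSO control, for 48 h. HCT116 (colon, wild-type p53) got the same concentrations as SiHa/HeLa. Cells washed twice, lysed in RIPA buffer with protease inhibitors, and protein normalised by BCA. Lysates run on SDS-PAGE, transferred to PVDF and probed with anti-p53 antibody.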

[4] = tested on: PA-1/E6 cells; test: p53 level Western blot in PA-1/E6 cells; type: cell-based, human; conditions: PA-1/E6, Western blot of remaining cells after treatment
Outline: (§2)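 PA-1 and PA-1/HPV16 E6 cells treated with test compound at the same concentrations used for the resazurin viability test. Remaining cells washed, lysed in RIPA buffer with protease inhibitors and protein normalised by BCA. Lysates resolved by SDS-PAGE, transferred to PVDF and immunoblotted for p53.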

[5] = Resazurin cell viability, PA-1/E6 cells; type: cell-based, human; conditions: human, PA-1/E6 cells (PA-1 cells stably transfected with E6)
Outline: (§3)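 Cells plated on day 1; test compound in DMSO, or DMSO, added on day 2. Puromycin as control. Flavonoid compounds and puromycin incubated 24 h. Resazurin then added to 5 μM final for 1 h; resorufin fluorescence read at 590 nm as a surrogate for viability. Cells: HCT116, parental PA-1 (human ovarian teratocarcinoma) or PA-1 stably transfected with HPV16 E6.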

[6] = tested on: PA-1/E6 cells; test: Resazurin cell viability, PA-1/E6 cells; type: cell-based, human; conditions: PA-1/E6, 24 h
Outline: as §3

[7] = tested on: PA-1 cells; test: p53 level Western blot in PA-1 cells; type: cell-based, human; conditions: PA-1, Western blot of remaining cells after treatment
Outline: as §2

[8] = target: E6–E6AP interaction (Human papillomavirus type 16, UniProt P03126); test: ELISA-based E6–E6AP association assay; type: binding, HPV16; conditions: E6M-GST / MBP-E6AP association
Sequence of E6–E6AP interaction (P03126 whole entry): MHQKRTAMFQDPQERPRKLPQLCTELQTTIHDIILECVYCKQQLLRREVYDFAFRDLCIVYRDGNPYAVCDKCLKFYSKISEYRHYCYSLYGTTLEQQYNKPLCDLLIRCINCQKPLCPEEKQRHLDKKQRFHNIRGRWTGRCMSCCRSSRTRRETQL
Sequence of E6–E6AP interaction (Q05086 363-440, further chain): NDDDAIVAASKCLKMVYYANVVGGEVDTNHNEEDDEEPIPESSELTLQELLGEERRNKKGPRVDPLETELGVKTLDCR

[9] = tested on: HeLa cells; test: Cell proliferation in HeLa cells; type: cell-based, human; conditions: data not shown
[10] = tested on: E6M; test: Fluorescent E6 thermal stability assay; type: binding, HPV16; conditions: E6M melting curve 20-80 °C, 4 µM E6M, 10 µM compound
Outline: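 Full-length untagged E6M: bacterially expressed 6xHis-SUMO fusion, SUMO-protease cleaved, SUMO removed on Ni-NTA. E6M mixed in buffer with SYPRO orange and test compound in DMSO, or DMSO control. Controls: protein only, compound only. Heated 20–80 °C in a real-time PCR instrument; fluorescence at 580 nm (dye bound to protein) read against temperature. Run in replicate.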

[11] = tested on: SiHa (HPV16 integrated); test: p53 level Western blot in SiHa cells; type: cell-based, human; conditions: 48 h, compound 1–10 μM
Outline: as §1

[12] = tested on: HCT116 cells; test: p53 level Western blot in HCT116 cells; type: cell-based, human
Outline: as §1

[13] = tested on: HCT116 cells; test: Resazurin cell viability, HCT116 cells; type: cell-based, human; conditions: HCT116, 24 h
Outline: as §3

[14] = tested on: PA-1 parental cells; test: Resazurin cell viability, PA-1 parental cells; type: cell-based, human; conditions: 24 h
Outline: as §3

[15] = tested on: HPV-positive cell lines; conditions: HPV-positive cell lines ref 33; cited from earlier work
[16] = tested on: HPV-positive cell lines; conditions: cited from earlier work
[17] = HCT116, same concentrations as viability test (Figure 6B)

## O=c1c(O)c(-c2ccc(O)c(O)c2)oc2c(O)c(O)cc(O)c12 [Gossypetin]
[1]
  Toxicity (MTS): not toxic
[2]
  Inhibition of cell proliferation: did not observe an inhibition of cell proliferation
[3]
  p53 levels: significant increase in p53 levels
[4]
  p53 levels: concentration dependent increase
[5]
  viability at 24 h: > 50%
[6]
  Cell viability (resazurin): sensitive
[7]
  p53 levels: unchanged
[8]
  ELISA IC50 (stated in words): sub-micromolar
[9]
  Inhibition of cell proliferation: did not observe an inhibition of cell proliferation
[10]
  Thermal Stability: stabilizes E6M
[11]
  p53 levels: significant increase in p53 levels
[12]; [17]
  p53 levels: unchanged

## COc1ccc(C[C@H](N)C(=O)N[C@H]2[C@@H](O)[C@H](n3cnc4c(N(C)C)ncnc43)O[C@@H]2CO)cc1 [Puromycin, reference compound]
[13]
  Cell viability (resazurin): equally cytotoxic
[6]
  Cell viability (resazurin): equally cytotoxic
[14]
  Cell viability (resazurin): equally cytotoxic

## O=c1cc(-c2ccccc2)oc2cc(O)c(O)c(O)c12 [baicalein]
[2]
  Inhibition of cell proliferation: did not observe an inhibition of cell proliferation
[4]
  p53 levels: concentration dependent increase
[5]
  viability at 24 h: > 50%
[6]
  Cell viability (resazurin): sensitive
[7]
  p53 levels: unchanged
[8]
  ELISA IC50 (stated in words): sub-micromolar
[9]
  Inhibition of cell proliferation: did not observe an inhibition of cell proliferation
[12]; [17]
  p53 levels: unchanged

## CC[n+]1c(-c2ccccc2)c2cc(N)ccc2c2ccc(N)cc21 [ethidium bromide, Ethidium bromide, reference compound]
[12]; HCT116 (HPV-negative, wild-type p53), 48 h, Western blot
  p53 levels: effectively stabilized p53

## O=c1cc(-c2ccc(O)c(O)c2)oc2cc(O)cc(O)c12 [luteolin]
[15]
  p53 and p21Cip1/Waf1 protein: increase in p53 and p21^Cip1/Waf1 protein
[16]
  Viability of HPV-positive cell lines: decreased viability
